# TRPML3 ag = human TRPML3 channel agonists, primary screen, cell-based, HEK293 TRPML3-YFP, Fluo-8 calcium fluorescence, 3 µM; activation, % at 3 µM; AID 1448, 2008; 100% = the carbachol control signal; 220,000 compounds, 0.29% hits;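 active means activation above its plate's cutoff, the mean activation of the plate's test wells plus 3 SD, cut at about 12% in these data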;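 further: 0% = DMSO only wells and 100% = carbachol wells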
#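 Material: TRPML3-YFP stable HEK293 cells | Dosing: One concentration, 3 µM nominal, 0.3% DMSO | Timing: 125 s total fluorescence read per well | Technique: Fluo-8 calcium dye fluorescence, ex 470-495, em 515-575 nm | Measure: Percent activation from peak-to-basal fluorescence ratio, scaled between DMSO and carbachol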
# TAAR1 antagonist = human TAAR1 antagonists, primary screen, Fluo-8 calcium fluorescence, CHO RD-HGA16 cells; Trace amine-associated receptor 1 (Homo sapiens), Q96RJ0; antagonist; inhibition, % at 3 µM; 360,000 compounds, 1.5% hits;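 active means inhibition above a per-plate cutoff, the mean inhibition of test compounds on that plate plus 3 SD, cut at about 49% in these data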;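 further: 0% = DMSO plus EC80 beta-PEA response and 100% = DMSO alone without agonist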
# Target sequence (Q96RJ0 whole entry, looked up): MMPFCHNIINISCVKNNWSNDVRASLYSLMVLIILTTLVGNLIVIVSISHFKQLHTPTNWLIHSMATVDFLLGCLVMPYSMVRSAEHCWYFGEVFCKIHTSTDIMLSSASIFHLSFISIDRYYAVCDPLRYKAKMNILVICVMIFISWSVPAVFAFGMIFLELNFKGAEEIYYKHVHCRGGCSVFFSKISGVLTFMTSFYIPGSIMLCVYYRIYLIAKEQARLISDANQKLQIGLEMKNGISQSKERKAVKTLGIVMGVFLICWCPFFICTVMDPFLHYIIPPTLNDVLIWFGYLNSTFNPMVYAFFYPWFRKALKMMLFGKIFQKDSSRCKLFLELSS
#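 System: CHO RD-HGA16 cells bearing hTAAR1. Reagent: EC80 β-phenethylamine stimulus. Schedule: seeding 17-24 h prior, 75-min 37 °C, 30-min RT dye loading. Signal: Fluo-8 intracellular calcium dye fluorescence, real-time kinetic reads. Read-out: % inhibition from peak post-agonist over basal fluorescence ratio. Benchmarks: vehicle wells and EC80 agonist wells. Replicates: n of 1.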
# GPR7 antag = GPR7 receptor antagonists, primary screen, cell-based, fluorescence, single concentration. 290,000 compounds, 1.1% hits. GPR7-expressing cells, fluorescence antagonist assay. inhibition, % at 4.4 µM; in the data active means inhibition above about 16%, passing the limit was not always enough;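 further: cells stimulated with the agonist NPW; 0% = agonist with vehicle and 100% = vehicle without agonist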
# Target sequence (P48145 whole entry, looked up): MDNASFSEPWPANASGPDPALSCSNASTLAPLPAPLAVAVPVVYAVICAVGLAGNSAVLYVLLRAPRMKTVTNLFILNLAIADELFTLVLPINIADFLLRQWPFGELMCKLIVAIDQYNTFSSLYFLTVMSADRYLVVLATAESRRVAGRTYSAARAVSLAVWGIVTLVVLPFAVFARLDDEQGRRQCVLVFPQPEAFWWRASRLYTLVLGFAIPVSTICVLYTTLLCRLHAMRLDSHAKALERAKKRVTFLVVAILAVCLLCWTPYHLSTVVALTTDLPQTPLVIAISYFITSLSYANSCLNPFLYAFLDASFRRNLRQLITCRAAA
# zfTRPN1 agonist = zebrafish TRPN1 channel agonists, primary screen, cell-based, HEK293, calcium fluorescence | AID 1424, 2008 | 220,000 compounds, 0.18% hits | HEK293 zebrafish TRPN1-YFP, Fluo-8 calcium fluorescence; 100% = response to 87 µM carbachol | activation, % at 3 µM;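 active means activation above its plate's cutoff, the mean activation of test wells on that plate plus 3 SD, cut at about 19% in these data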;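 further: 0% = DMSO alone and 100% = 87 µM carbachol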
#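 Control set: carbachol 87 µM as high control, DMSO as low control; system: HEK293 stable line with zebrafish TRPN1-YFP; read-out: % activation versus carbachol response; detection: intracellular calcium fluorescence with Fluo-8; doses: single test compound dose, 3 µM nominal, 0.3% DMSO; schedule: dye 1 h 37 °C plus 30 min RT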
# TAAR1 ag = human TAAR1 agonists, primary screen, Fluo-8 calcium fluorescence, CHO RD-HGA16 cells | Trace amine-associated receptor 1 (Homo sapiens), Q96RJ0 | vehicle wells 0%, saturating PEA agonist 100% | activation, % at 3 µM | 360,000 compounds, 0.99% hits;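 active means activation above the mean activation of all test compounds in the run plus 3 SD, cut at about 38% in these data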
#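 test system = CHO RD-HGA16 cells carrying human TAAR1 plus Gα16 | schedule = 17-24 h seeding, 75 min 37 °C dye, 30 min RT | compound dosing = 3 µM single concentration | control set = DMSO and PEA EC100 | replicates = n 1 | signal = Fluo-8 fluorescence, 5 s baseline then 140 s kinetic read | measure = percent activation vs PEA EC100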
# LANA-H2A inh = blockers of LANA interaction with H2A/H2B – biochemical, FP readout, HTS, primary screen. Protein LANA1 (Human herpesvirus 8 type P (isolate GK18)), Q9QR71. cell-free LANA-H2A/H2B peptide, fluorescence polarization. inhibition, % (concentration not given with the values). 320,000 compounds, 0.6% hits; in the data active means inhibition mostly above about 10%, no sharp cut-off; inactive means mostly below about 6.7%
# TAAR1 nonsel count = nonselective antagonists in TAAR1 counter-screen cells, counter-screen for hTAAR1 antagonist project, cell-based, fluorescence, calcium; shares compounds with TAAR1 antagonist; 2,400 compounds, 77% hits; counterscreen cell line, antagonist mode; inhibition, % at 3 µM; AID 651780, 2012; in the data active means inhibition above about 22%;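 further: CHO-Ga16 host cells stimulated with ATP at an EC80 level; 0% = agonist EC80 plus vehicle and 100% = vehicle without agonist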
# TAAR1 ant conf = human TAAR1 antagonists, retest of hits, confirmation, cell-based, fluorescence; inhibition, % at 3 µM; shares compounds with TAAR1 antagonist; 2,400 compounds, 40% hits; TAAR1-expressing cells, fluorescence antagonist read-out; in the data active means inhibition above about 49%;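 further: CHO-Ga16 host cells challenged with agonist PEA near its EC80; 0% = agonist at EC80 plus vehicle and 100% = vehicle with no agonist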
# Ga16 nonsel ag = calcium activation in Ga16-expressing cells, counter-screen for TAAR1 antagonist project, cell-based, fluorescence; AID 651953, 2012; agonist counterscreen; activation, % at 3 µM; 2,400 compounds, 18% hits; shares compounds with TAAR1 antagonist; in the data active means activation above about 12%;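 further: 0% = vehicle wells and 100% = saturating stimulus response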
# TAAR1 ag counter = TAAR1 activation by candidate antagonists – cell-based, fluorescence, counter-screen for TAAR1 antagonist project; shares compounds with TAAR1 antagonist; 2,400 compounds, 2% hits; activation, % at 3 µM; hTAAR1 cell line, agonist mode; in the data active means activation above about 37%;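 further: CHO cells stably expressing TAAR1 with calcium dye readout; 0% = DMSO vehicle and 100% = full agonist response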
# * marks the source's active call; other numbers are inactive results; nt = no result given. The list is not random: actives were taken first. Their share in the collection is about 3.4%.
SMILES,TRPML3 ag,TAAR1 antagonist,GPR7 antag,zfTRPN1 agonist,TAAR1 ag,LANA-H2A inh,TAAR1 nonsel count,TAAR1 ant conf,Ga16 nonsel ag,TAAR1 ag counter
COc1cc(C=NN=c2sc3ccccc3n2C)ccc1OCCO,nt,9,nt,nt,7,nt,nt,nt,nt,nt
CC(=O)c1cccc(-c2ccnc3c2CC(C(=O)Nc2cccc(C(F)(F)F)c2)O3)c1 (centres undefined),nt,35,nt,nt,3,nt,nt,nt,nt,nt
CCOC(=O)c1cc(-c2ccc(C#N)cc2)nc2c1c(C)nn2CCC#N,1,-1,5,0,3,3,nt,nt,nt,nt
COCc1ccc(-c2c(-c3ccsc3)oc(=O)c3cc(OC)c(OC)cc23)cc1,nt,58*,nt,nt,2,0,17,33,2,1
C=CC[C@@H](CC(=O)N[C@H](CO)Cc1ccccc1)C(=O)NC[C@H](OC(=O)[C@@H](CC=C)Cc1ccc(F)cc1)c1ccccc1,nt,69*,nt,nt,19,8,30*,56*,8,7
Nc1nc(-c2cc(O)ccc2[N+](=O)[O-])cc(-c2ccccc2)c1[N+](=O)[O-],nt,49*,-9,nt,14,-4,24*,40,6,3
CCOC(=O)C1=CCN(S(=O)(=O)c2ccccc2Cl)C1c1ccc(Cl)cc1 (centres undefined),nt,19,nt,nt,4,nt,nt,nt,nt,nt
O=C(N=Nc1c(O)[nH]c2ccccc12)c1cccc(S(=O)(=O)Nc2ccccc2Cl)c1,2,56*,-10,1,10,2,24*,42,5,0
CC(C)C[C@H](CO)N(Cc1ccccc1)S(=O)(=O)N(Cc1ccccc1)[C@@H](CO)CC(C)C,nt,78*,nt,nt,11,7,34*,55*,9,10
CC(NC(=O)COC(=O)c1ccc(Br)o1)c1ccccc1 (centres undefined),nt,-19,nt,nt,2,nt,nt,nt,nt,nt
C/C(=N\Nc1nc(Cl)c(Cl)cc1Cl)c1ccc(S(=O)(=O)NCc2ccco2)cc1,1,65*,-10,1,10,-4,40*,52*,9,5
CC(=O)N(Cc1ccccc1)c1nccs1,nt,-16,nt,nt,5,nt,nt,nt,nt,nt
CC(C)CC1C(=O)N(Cc2cn(CCC3OCCCO3)nn2)CCS(=O)(=O)N1Cc1ccc(-c2ccc(Cl)cc2)cc1 (centres undefined),nt,9,nt,nt,2,nt,nt,nt,nt,nt
COc1ccc2nc(NN=Cc3cccc(C)n3)cc(C)c2c1,nt,-11,nt,nt,2,nt,nt,nt,nt,nt
C[C@H]1C(C(=O)N(C)C2CCCCC2)=Cc2c(n(-c3ccc(F)cc3)c(=O)n2CCCOc2ccccc2)C=C1c1ccccc1,nt,-54,nt,nt,0,nt,nt,nt,nt,nt
O=C(c1oc2ccccc2c1CSCc1ccccc1)N1CCN(c2ncccn2)CC1,1,65*,10,0,11,0,30*,41,5,4
C=CC[C@@H](CC(=O)N(CCO)Cc1ccccc1)C(=O)N[C@H](COC(=O)[C@H](CC=C)CC(=O)OC(C)(C)C)Cc1c[nH]c2ccccc12,nt,42,nt,nt,7,nt,nt,nt,nt,nt
O=C(NCc1ccncc1)c1cccc(S(=O)(=O)Nc2ccc(F)cc2)c1,nt,2,nt,nt,2,nt,nt,nt,nt,nt
COc1cccc(C(=O)NCC(c2cccs2)N2CCOCC2)c1 (centres undefined),nt,100*,nt,nt,-3,6,13,-2,1,5
Cc1ccc(-c2nn(-c3cccc(F)c3)cc2CNCc2cccnc2)o1,0,66*,-9,-1,9,2,31*,43,7,11
COC(=O)N/N=C/c1cn(CCOc2ccccc2)c2ccccc12,0,25,-7,1,11,-13,nt,nt,nt,nt
COc1ccc(C2=NS(=O)(=O)N(C)C(C(=O)N3CCC(C)CC3)=C2)cc1,nt,-6,9,nt,1,-1,nt,nt,nt,nt
COc1ccccc1CN(Cc1nc2ccccc2c(=O)[nH]1)S(=O)(=O)c1ccc(C)cc1,1,53*,-2,-1,1,4,15,38,8,11
COc1ccc(C#Cc2ccc3c(c2)O[C@@H](CN(C)C(=O)Nc2cccc(OC)c2)[C@H](C)CN([C@@H](C)CO)S3(=O)=O)cc1,nt,24,nt,nt,6,nt,nt,nt,nt,nt
C=C(C)COc1ccc(-c2[nH]ncc2-c2ccccc2)c(O)c1,-1,60*,-16,-1,20,3,-1,9,1,12
SMILES,TRPML3 ag,TAAR1 antagonist,GPR7 antag,zfTRPN1 agonist,TAAR1 ag,LANA-H2A inh,TAAR1 nonsel count,TAAR1 ant conf,Ga16 nonsel ag,TAAR1 ag counter
C=CCOc1nc2c(c(=O)n(C)c(=O)n2C)n1Cc1ccccc1,0,-17,-22,3,9,2,nt,nt,nt,nt
CC(C)CCN1C(Nc2ccccc2)=NC[C@@H]1Cc1ccccc1,nt,2,19,nt,8,-389,nt,nt,nt,nt
COc1ccccc1CNC(=S)NCc1ccc(Cl)cc1,nt,8,11,nt,9,1,nt,nt,nt,nt
Cc1ccc(S(=O)(=O)N2CCC(C(=O)NCCCN3CCCCCC3)CC2)cc1,0,-9,-13,0,0,-1,nt,nt,nt,nt
Cc1cc(C)c(C)c(S(=O)(=O)N2CCC(C(=O)N(C)Cc3nc4ccccc4c(=O)[nH]3)CC2)c1C,nt,59*,nt,nt,34,nt,28*,43,8,12
Cc1cccc(N(C)S(=O)(=O)c2c[nH]c3ccc([N+](=O)[O-])cc23)c1,nt,57*,-7,nt,4,nt,32*,43,5,1
CC(C)Cn1c(N)c(C(=O)CSc2ccccc2)c(=O)n(C)c1=O,3,66*,-6,7,21,nt,49*,65*,16*,14
Cc1ccccc1C(=O)N[C@H](C(=O)N1CCC[C@H]1C(=O)NCc1ccccc1)c1ccccc1,nt,-37,nt,nt,2,nt,nt,nt,nt,nt
COC(=O)C1=C(C)N(C)C(=NCc2ccc3c(c2)OCO3)NC1c1ccc(Cl)cc1 (centres undefined),nt,8,nt,nt,5,nt,nt,nt,nt,nt
CSc1cccc(NC(=O)c2ccccn2)c1,0,nt,-10,-2,nt,1,nt,nt,nt,nt

# Screening results from PubChem.
